Measurements taken from ChEMBL document CHEMBL1133058, “(+)-4-phosphonophenylglycine (PPG) a new group III selective metabotropic glutamate receptor agonist” (Bioorg Med Chem Lett, 2000).
The source made the active and inactive calls. The rule behind the calls is not given here.

What was measured:
[1] = molecular target: T1, Metabotropic glutamate receptor 7 (Homo sapiens, UniProt Q14831); assay: Inhibition of forskolin stimulated cAMP accumulation in CHO cells expressing hmGluR7b at a concentration of 500 uM; Inactive
[2] = molecular target: T2, Metabotropic glutamate receptor 4 (Homo sapiens, UniProt Q14833); assay: Inhibition of forskolin stimulated cAMP accumulation in CHO cells expressing hmGluR4a at a concentration of 2000 uM; Inactive
[3] = molecular target: T2, Metabotropic glutamate receptor 4; assay: Compound was evaluated for the inhibition of forskolin stimulated cAMP accumulation in CHO cells expressing hmGluR4a; assay type: functional, cell-based
In short: (§1)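 Human mGluR4a or mGluR7b stably expressed in CHO cells; both enantiomers tested in the same functional assay, with cAMP measured by radioimmunoassay and EC50 values reported.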

[4] = molecular target: T1, Metabotropic glutamate receptor 7; assay: Compound was evaluated for the inhibition of forskolin stimulated cAMP accumulation in CHO cells expressing hmGluR7b; assay type: functional, cell-based
In short: as §1

[5] = molecular target: Metabotropic glutamate receptor 1 (Homo sapiens) (UniProt Q13255); assay: Activity against human Metabotropic glutamate receptor 1 up to a concentration of 300 uM; Not active
[6] = molecular target: Metabotropic glutamate receptor 3 (Homo sapiens) (UniProt Q14832); assay: Activity against Metabotropic glutamate receptor 3; Not active
[7] = molecular target: Metabotropic glutamate receptor 3 (Homo sapiens) (UniProt Q14832); assay: Activity against human Metabotropic glutamate receptor 3 up to a concentration of 300 uM; Not active
[8] = molecular target: Metabotropic glutamate receptor 5 (Homo sapiens) (UniProt P41594); assay: Activity against human Metabotropic glutamate receptor 5 up to a concentration of 300 uM; Not active
[9] = molecular target: Metabotropic glutamate receptor 2 (Homo sapiens) (UniProt Q14416); assay: Activity against human Metabotropic glutamate receptor 2 up to a concentration of 300 uM; Not active
[10] = molecular target: Metabotropic glutamate receptor 6 (Homo sapiens) (UniProt O15303); assay: Activity against Metabotropic glutamate receptor 6; Not active
[11] = molecular target: Glutamate NMDA receptor; GRIN1/GRIN2A (Homo sapiens) (UniProt Q05586+Q12879); assay: Activity against cloned ionotropic N-methyl-D-aspartate glutamate receptor 1/2A; Not active; assay type: protein-complex assay
[12] = molecular target: Glutamate NMDA receptor; GRIN1/GRIN2B (Homo sapiens) (UniProt Q05586+Q13224); assay: Activity against cloned ionotropic N-methyl-D-aspartate glutamate receptor 1/2B; Not active; assay type: protein-complex assay
[13] = molecular target: Glutamate [NMDA] receptor (Homo sapiens) (UniProt Q05586+Q12879+Q13224+O15399+O60391+Q14957+Q8TCU5); assay: Binding affinity (100 uM) against N-methyl-D-aspartate glutamate receptor using [3H]CPP binding was determined; No activity; assay type: protein-complex assay
[14] = molecular target: Glutamate receptor ionotropic, NMDA 1 (Homo sapiens, UniProt Q05586); assay: Dissociation constant against N-methyl-D-aspartate glutamate receptor using [3H]CPP binding was determined
[15] = molecular target: T3, Metabotropic glutamate receptor 4 (Rattus norvegicus, UniProt P31423); assay: Effective concentration against Metabotropic glutamate receptor 4
[16] = molecular target: T3, Metabotropic glutamate receptor 4; assay: Effective concentration against rat Metabotropic glutamate receptor 4

T2 sequence (Q14833 whole entry): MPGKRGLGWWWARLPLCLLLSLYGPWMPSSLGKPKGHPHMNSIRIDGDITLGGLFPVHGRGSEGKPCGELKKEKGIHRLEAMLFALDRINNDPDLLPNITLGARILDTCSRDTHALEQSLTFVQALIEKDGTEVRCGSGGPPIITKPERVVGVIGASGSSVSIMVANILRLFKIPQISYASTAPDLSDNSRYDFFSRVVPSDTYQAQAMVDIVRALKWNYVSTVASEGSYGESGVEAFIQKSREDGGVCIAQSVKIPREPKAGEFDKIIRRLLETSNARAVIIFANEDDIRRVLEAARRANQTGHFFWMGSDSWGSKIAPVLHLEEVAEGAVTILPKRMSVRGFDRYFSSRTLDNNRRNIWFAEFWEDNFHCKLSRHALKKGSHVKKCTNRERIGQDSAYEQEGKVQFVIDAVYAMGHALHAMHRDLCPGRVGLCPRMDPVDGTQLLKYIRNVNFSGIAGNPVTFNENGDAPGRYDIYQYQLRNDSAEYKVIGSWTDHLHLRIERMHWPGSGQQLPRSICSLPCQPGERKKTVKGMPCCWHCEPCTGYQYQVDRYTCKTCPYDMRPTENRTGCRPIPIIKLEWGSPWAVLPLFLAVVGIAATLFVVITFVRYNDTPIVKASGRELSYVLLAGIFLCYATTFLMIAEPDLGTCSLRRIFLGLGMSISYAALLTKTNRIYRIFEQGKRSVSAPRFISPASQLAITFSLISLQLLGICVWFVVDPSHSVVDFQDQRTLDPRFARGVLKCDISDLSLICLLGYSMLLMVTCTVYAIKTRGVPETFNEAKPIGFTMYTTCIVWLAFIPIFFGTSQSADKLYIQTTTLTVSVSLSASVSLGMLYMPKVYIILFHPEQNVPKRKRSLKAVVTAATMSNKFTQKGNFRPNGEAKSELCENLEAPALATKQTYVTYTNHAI
T1 sequence (Q14831 whole entry): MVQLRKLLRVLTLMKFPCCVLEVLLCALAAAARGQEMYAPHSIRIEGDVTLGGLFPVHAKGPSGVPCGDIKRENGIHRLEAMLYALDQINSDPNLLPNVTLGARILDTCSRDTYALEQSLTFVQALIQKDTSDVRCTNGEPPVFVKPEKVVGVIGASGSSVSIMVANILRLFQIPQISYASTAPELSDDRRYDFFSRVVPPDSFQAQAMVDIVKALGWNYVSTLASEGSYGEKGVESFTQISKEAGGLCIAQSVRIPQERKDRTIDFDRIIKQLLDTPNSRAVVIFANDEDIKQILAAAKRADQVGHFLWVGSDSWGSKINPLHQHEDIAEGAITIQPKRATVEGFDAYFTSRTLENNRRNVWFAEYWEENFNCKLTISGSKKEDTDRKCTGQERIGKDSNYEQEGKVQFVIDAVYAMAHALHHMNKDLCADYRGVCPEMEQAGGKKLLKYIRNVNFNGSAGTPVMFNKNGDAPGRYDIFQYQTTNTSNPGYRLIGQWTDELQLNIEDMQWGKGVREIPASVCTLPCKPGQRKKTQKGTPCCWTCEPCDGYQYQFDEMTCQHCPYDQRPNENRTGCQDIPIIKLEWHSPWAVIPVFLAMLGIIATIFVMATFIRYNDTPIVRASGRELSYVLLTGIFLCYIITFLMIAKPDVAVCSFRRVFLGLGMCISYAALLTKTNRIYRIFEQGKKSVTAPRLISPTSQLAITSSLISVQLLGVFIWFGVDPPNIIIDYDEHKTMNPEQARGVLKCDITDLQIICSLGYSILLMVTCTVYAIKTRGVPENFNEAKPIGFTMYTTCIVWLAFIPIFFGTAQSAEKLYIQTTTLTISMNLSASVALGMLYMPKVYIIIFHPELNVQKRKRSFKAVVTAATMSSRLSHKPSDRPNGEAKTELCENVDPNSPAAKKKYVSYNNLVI
T3 sequence (P31423 whole entry): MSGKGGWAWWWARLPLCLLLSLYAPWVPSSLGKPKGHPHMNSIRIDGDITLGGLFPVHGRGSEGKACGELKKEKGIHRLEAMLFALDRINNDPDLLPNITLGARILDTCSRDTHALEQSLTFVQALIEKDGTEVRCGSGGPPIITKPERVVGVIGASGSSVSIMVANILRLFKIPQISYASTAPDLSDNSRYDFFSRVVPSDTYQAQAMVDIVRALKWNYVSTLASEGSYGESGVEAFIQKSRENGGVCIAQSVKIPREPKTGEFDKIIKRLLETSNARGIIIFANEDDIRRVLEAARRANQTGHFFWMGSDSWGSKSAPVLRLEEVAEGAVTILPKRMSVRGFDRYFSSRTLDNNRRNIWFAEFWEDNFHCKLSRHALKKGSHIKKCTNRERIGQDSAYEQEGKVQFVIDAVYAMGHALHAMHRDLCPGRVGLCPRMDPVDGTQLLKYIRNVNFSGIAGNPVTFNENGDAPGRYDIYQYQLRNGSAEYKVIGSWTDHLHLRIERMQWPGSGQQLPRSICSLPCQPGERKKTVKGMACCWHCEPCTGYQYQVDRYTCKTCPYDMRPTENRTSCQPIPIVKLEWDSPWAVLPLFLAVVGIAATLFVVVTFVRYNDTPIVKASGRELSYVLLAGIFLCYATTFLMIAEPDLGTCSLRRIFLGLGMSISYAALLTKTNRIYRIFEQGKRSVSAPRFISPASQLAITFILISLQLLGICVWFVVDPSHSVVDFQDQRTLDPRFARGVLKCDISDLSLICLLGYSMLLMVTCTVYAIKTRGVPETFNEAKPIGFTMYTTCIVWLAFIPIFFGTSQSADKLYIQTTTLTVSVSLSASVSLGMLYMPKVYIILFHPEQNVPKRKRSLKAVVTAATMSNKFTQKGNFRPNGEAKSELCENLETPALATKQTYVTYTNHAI
Metabotropic glutamate receptor 3 (Homo sapiens), sequence (Q14832 23-879 limits assumed): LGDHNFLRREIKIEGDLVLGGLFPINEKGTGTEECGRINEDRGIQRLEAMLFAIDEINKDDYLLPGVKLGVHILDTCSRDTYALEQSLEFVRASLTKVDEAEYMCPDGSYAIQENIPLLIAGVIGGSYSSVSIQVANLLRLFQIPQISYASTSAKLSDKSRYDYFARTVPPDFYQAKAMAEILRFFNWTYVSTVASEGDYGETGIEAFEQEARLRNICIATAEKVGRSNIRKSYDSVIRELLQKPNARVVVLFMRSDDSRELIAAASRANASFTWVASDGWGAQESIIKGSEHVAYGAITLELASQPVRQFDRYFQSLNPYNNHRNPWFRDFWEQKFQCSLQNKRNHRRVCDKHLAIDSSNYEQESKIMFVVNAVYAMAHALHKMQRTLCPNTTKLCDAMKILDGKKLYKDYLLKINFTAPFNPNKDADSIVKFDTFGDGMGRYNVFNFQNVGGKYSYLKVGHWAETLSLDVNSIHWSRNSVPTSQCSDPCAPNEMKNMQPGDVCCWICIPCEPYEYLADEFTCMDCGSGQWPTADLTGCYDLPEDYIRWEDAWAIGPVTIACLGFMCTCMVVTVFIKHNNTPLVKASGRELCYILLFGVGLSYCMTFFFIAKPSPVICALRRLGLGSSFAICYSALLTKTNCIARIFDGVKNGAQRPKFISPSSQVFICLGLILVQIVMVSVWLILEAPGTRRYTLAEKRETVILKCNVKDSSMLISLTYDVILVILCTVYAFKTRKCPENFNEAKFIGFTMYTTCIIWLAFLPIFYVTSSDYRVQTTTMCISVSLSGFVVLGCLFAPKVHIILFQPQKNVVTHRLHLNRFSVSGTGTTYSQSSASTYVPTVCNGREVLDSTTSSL
Metabotropic glutamate receptor 5 (Homo sapiens), sequence (P41594 21-1212 limits assumed): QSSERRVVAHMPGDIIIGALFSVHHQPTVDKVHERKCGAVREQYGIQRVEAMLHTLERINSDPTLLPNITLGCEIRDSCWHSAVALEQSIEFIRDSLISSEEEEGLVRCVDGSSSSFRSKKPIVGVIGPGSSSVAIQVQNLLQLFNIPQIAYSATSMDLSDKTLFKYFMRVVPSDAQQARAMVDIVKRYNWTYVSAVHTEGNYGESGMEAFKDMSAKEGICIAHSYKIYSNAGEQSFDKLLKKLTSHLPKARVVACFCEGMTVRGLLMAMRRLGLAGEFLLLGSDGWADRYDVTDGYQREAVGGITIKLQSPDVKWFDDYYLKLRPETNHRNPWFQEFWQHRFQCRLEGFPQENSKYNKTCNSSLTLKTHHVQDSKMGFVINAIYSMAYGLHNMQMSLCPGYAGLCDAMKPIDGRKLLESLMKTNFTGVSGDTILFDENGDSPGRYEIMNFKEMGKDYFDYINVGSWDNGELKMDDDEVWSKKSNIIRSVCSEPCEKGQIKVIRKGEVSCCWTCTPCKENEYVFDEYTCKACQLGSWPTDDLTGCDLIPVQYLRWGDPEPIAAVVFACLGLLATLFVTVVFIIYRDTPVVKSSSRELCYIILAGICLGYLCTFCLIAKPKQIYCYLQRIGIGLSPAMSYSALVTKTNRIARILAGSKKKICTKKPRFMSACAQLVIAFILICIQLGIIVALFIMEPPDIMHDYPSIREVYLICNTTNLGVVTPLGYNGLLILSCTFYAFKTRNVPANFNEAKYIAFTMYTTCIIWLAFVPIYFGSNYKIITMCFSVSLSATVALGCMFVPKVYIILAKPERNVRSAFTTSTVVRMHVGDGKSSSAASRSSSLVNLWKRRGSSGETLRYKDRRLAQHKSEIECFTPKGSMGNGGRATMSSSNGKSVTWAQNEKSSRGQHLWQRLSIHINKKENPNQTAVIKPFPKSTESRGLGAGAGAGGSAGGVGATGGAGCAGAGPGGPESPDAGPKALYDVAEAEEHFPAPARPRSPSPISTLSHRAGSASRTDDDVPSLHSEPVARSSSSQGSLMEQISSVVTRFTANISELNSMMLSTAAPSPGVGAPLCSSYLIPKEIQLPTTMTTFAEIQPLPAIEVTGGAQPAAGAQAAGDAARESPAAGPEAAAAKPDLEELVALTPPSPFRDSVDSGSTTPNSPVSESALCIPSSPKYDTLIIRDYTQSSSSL

With `NC(C(=O)O)c1ccc(P(=O)(O)O)cc1` (stereo not drawn) the EC50 [1] was “Not Active” and the EC50 [2] was “Not Active”.

Molecule `NC(C(=O)O)c1ccc(P(=O)(O)O)cc1` (single isomer, unassigned; (+)) has an EC50 [3] of 3.2 µM and an EC50 [4] of 48 µM.

For `NC(C(=O)O)c1ccc(P(=O)(O)O)cc1` (stereo in doubt) [listing 1 of 2 here], the Activity [5] was “inactive”, the Activity [6] was “inactive” and the Activity [7] was “inactive”. The Activity [8] was “inactive”, the Activity [9] was “inactive” and the Activity [10] was “inactive”. The Activity [11] was “inactive”, the Activity [12] was “inactive” and the Activity [13] was “inactive”.

`NC(C(=O)O)c1ccc(CP(=O)(O)O)cc1` (stereo not drawn) was tested, and the Kd [14] was 3 µM.

`NC1(C(=O)O)CC1CP(=O)(O)O` (stereo not drawn) was tested, and the EC50 [15] was 500 nM.

In the case of `NC(C(=O)O)c1ccc(P(=O)(O)O)cc1` (stereo in doubt) [listing 2 of 2 here], the EC50 [3] is reported as 5.2 µM and the EC50 [4] is reported as 185 µM.

In the case of `NC1(C(=O)O)CC(=CP(=O)(O)O)C1` (stereo not drawn), the EC50 [16] is reported as 4.5 µM.
